High-throughput results (PubChem BioAssay)
Only some compounds are listed: those with a hit (about 1.8% of all), similar ones and a draw of the others.
Hck Nef HTS: inhibitors of human Hck kinase activated by Nef | P08631 | Recombinant Hck-YEEI plus Nef, Z-Lyte FRET kinase assay | inhibition, % at 20 µM | 220,000 tested, 0.68% active | AID 463187;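 active = Hck-Nef kinase inhibition above about 50%, limit read from the data; inactive = inhibition below that limit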;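 note: 0% = DMSO with Hck plus Nef and 100% = Hck alone without Nef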
Runt-SMMHC FRET: Runt domain-CBFb-SMMHC interaction inhibition. Q01196+Q13951. 220,000 tested, 0.74% active. AID 1434. inhibition, % at 20 µM. Cerulean-Runt/Venus-CBFb-SMMHC FRET ratio 530/480, 1 h;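 active = mean inhibition across duplicate retests at 20 µM reaching about 50%, limit read from the data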;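 note: 0% = DMSO wells and 100% = wells with excess untagged CBFb-SMMHC; inhibitors lower the FRET ratio by blocking Runt binding to CBFb-SMMHC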
Target sequence (Q01196 whole entry, looked up, the tested form may be a part): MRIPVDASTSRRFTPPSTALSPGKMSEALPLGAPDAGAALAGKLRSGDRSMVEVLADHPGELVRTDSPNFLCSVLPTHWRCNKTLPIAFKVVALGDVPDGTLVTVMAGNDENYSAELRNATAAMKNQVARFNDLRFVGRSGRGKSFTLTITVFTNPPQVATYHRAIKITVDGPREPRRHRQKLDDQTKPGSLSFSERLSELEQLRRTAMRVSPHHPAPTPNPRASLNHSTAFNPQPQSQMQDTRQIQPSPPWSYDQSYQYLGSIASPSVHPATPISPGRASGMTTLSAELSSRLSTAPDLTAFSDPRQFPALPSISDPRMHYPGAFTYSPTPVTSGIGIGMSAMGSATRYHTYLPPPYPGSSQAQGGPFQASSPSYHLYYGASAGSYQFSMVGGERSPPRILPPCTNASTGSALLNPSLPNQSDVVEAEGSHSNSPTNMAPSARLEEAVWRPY
Target sequence (Q13951 whole entry, looked up, the tested form may be a part): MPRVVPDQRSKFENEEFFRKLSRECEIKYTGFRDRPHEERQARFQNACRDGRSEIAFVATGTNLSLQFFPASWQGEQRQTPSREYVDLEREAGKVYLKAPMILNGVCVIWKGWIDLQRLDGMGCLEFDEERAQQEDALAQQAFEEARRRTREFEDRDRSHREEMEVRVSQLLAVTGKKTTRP
RanGTP-Imp inh: inhibitors of RanGTP-importin-beta interaction, primary screen, biochemical, FRET, CFP-Ran, YFP-importin-beta, homogeneous | AID 2216 | 300,000 tested, 1.1% active | inhibition, % (test concentration not listed) | cell-free CFP-Ran/YFP-importin-beta FRET ratio;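 active = more than half of the replicate wells show a fall in the fluorescence ratio signal beyond about 16%, limit read from the data, passing the limit was not always enough; inconclusive = exactly half of the replicate wells pass the set limit; inactive = fewer than half of replicates pass the limit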;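 note: 0% = DMSO wells and 100% = Ran loaded with GDP instead of GTP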
Runt-CBFb FRET: blocks binding of human RUNX1 Runt domain to CBFb | Q01196+Q13951 | Cerulean-Runt/Venus-CBFb FRET ratio 530/480, 1 h | inhibition, % at 20 µM | 220,000 tested, 0.46% active | AID 1496;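 active = inhibition over about 50% at 20 µM in the single-dose screen, limit read from the data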;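 note: 0% = DMSO wells and 100% = excess unlabeled CBFb competitor control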
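test system = Cerulean-tagged RUNX1 Runt domain (FRET donor) fusion protein | reagent = Venus-CBFb binding partner, 100 nM | incubation = protein complex preformed 1 h, compound exposure 1 h, room temperature, dark | detection = FRET fluorescence | read-out basis = loss of energy transfer signal | controls = 5 µM unlabeled CBFb as full-inhibition high control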
Numbers without * were called inactive; ? = inconclusive; . = no result given.

SMILES	Hck Nef HTS	Runt-SMMHC FRET	RanGTP-Imp inh	Runt-CBFb FRET
COc1cc(-n2c(N)c(C(=O)NCc3ccco3)c3nc4ccccc4nc32)cc(OC)c1OC	3	-7	12	4
CCCCCCOC(=O)C(C#N)c1nc2ccccc2nc1N1CCN(C)CC1 (configuration not stated)	3	21	23*	8
CC(C)C(=O)N(c1cc2sc(=O)oc2c2ccccc12)S(=O)(=O)c1cccs1	0	.	-3	32
COc1ccc(/C=C(/C(=O)c2cccs2)N2C=CC=CC2=C(C#N)C#N)cc1	-1	28	22*	46
Cc1csc(NC(=O)c2cc(=O)[nH]c3ccccc23)n1	12	69*	4	30
Cc1cc(C)n(CCN(C)C(=O)C2CCC(=O)N(CCc3cccc(F)c3)C2)n1 (configuration not stated)	.	.	6	.
CCOC(=O)C1ON2CCCCC2C1(O)C(F)(F)F (configuration not stated)	-5	-34	-1	2
Cc1ccc(S(=O)(=O)c2cc3c(=O)n4ccccc4nc3n(C3CCCCC3)c2=N)cc1	.	.	48*	.
Cc1cccn2c(=O)c3cc(C(=O)NCCc4ccccc4)c(=N)n(CC4CCCO4)c3nc12 (configuration not stated)	.	.	181*	.
CCOc1ccc(C2C(C#N)=C(N)SC(N)=C2C#N)cc1OC	6	-7	26*	6
CCCc1nc(SCC(=O)NCC2CCCO2)c2c(=O)n(C)c(=O)n(C)c2n1 (configuration not stated)	.	.	0	.
COc1ccc(Cn2c(N)c(C#N)c3nc4ccccc4nc32)cc1	10	94*	33*	80*
O=C(NC1=NCCS1)c1ccccc1	.	.	3	.
COc1ccc(CN2CCNC(=O)C2CC(=O)N(C)Cc2nonc2C)c(F)c1 (configuration not stated)	.	.	4	.
CCc1ccc(NC(=O)CN(c2ccc(OC)cc2)S(=O)(=O)c2c(C)[nH]c(=O)[nH]c2=O)cc1	.	.	1	.
COc1ccc(S(=O)(=O)N(C)c2ccc(C(=O)NCc3ccco3)cc2)cc1OC	.	.	-1	.
O=C(O)CCN1C(=O)C2C3CC(C2C1=O)C1C(c2ccccc2)c2sc(=O)[nH]c2SC31 (configuration not stated)	9	-1	21*	12
O=C(O)CCCC(=O)N1CCN(c2nc(-c3ccccc3)c3ccccc3n2)CC1	11	14	20*	14
O=C1NC(=S)N/C1=C/c1ccc2ccccc2c1	.	.	26*	.
O=C(Nc1cccc(C(F)(F)F)c1)c1cc2c(s1)-c1ccccc1OC2	13	87*	41*	45
N=c1c(C(=O)NCC2CCCO2)cc2c(=O)n3ccccc3nc2n1Cc1ccccc1 (configuration not stated)	.	.	180*	.
Cc1cc(NCCCOC(C)C)n2c(nc3ccccc32)c1C#N	.	.	26*	.
CCOCCOC(=O)C1=C(C)Nc2ccc(C)cc2S1	8	11	23*	2
O=C(Cc1nc2ccccc2[nH]1)N/N=C/c1ccccc1	0	0	.	2
Cc1ccc(-c2ccc(CCC(=O)O)n2NC(=O)c2cccs2)cc1	9	63*	3	32
SMILES	Hck Nef HTS	Runt-SMMHC FRET	RanGTP-Imp inh	Runt-CBFb FRET
CN(C1CCCCC1)S(=O)(=O)c1ccc(-c2ccccn2)s1	4	-3	0	1
Cc1ccc(NS(=O)(=O)c2ccc3c(c2)NC(=O)CCS3)c(C)c1	.	.	3	.
Cc1cc(C(=O)O)ccc1-c1ccc(CO)o1	-18	2	2	7
C/C=C\C=C/C(=O)Nc1cccc(C2=NOC3(C2)C[C@@H](C(N)=O)N(C(=O)/C=C/C=C\C)C3)c1 (some centres not stated)	-21	0	2	15
N#Cc1c2ccccc2nc2ccccc12	43	98*	18*	45
COc1cc(/C=C(\C#N)c2nc3ccccc3[nH]2)ccc1OC(=O)c1ccco1	5	1	9	-20
O=c1[nH]c2c(s1)C(c1ccccc1)C1C3CCC(C3)C1S2 (configuration not stated)	2	11	26*	4
CCOc1ccc(C(Nc2cccnc2)c2cc(Cl)c3cccnc3c2O)cc1 (configuration not stated)	51*	21	.	33
COc1cc(/C=C(/C#N)c2nc3ccccc3[nH]2)ccc1OC(=O)c1ccco1	4	10	28*	5
Cc1ccc(OCC(=O)N/N=C/c2cn(C)c3ccccc23)cc1	11	-10	-1	-2
COc1ccc(C2C(C#N)=C(N)Oc3cc(C)n(Cc4ccco4)c(=O)c32)cc1 (configuration not stated)	-2	4	-6	9
